This is a sample that favours compounds with a hit; in the whole collection about 5.9% have one here.
Pf Dd2 growth – inhibitors of Plasmodium falciparum Dd2 growth; P. falciparum Dd2 growth, SYBR Green, 72 h; hits give low values; activity change, % at 10 µM; actives 2.3% (n = 94,000); AID 1159554; in the data active = activity change below about -80%; inconclusive = no clear call, values can overlap the other calls
GASC1 inh – inhibitors of human demethylase GASC-1 KDM4C | Q9H3R0 | GST-KDM4C 2-372, H3K9me3 peptide, LANCE TR-FRET | inhibition, % at 12.5 µM | actives 0.15% (n = 96,000);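 active = mean replicate inhibition above about 25%, with at least 55% of replicates also reaching it, limit read from the data, passing the limit was not always enough; inconclusive = only one of those two conditions met; inactive = neither condition met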
Target sequence (Q9H3R0 2-372 limits assumed): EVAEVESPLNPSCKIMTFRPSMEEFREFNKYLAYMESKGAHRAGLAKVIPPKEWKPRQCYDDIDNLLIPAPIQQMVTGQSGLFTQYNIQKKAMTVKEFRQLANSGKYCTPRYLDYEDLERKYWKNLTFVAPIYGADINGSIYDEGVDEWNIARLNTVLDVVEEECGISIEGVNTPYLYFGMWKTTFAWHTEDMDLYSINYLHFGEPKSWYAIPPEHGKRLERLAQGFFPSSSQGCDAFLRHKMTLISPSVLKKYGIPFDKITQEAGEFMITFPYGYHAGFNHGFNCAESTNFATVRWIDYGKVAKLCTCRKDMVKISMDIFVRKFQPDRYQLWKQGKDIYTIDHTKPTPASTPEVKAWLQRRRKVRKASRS
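Material: GST-tagged GASC-1 (JMJD2C) catalytic fragment, aa 2-372 / Quantity: enzyme final amount 10 nM / Medium: HEPES buffer, pH 7.5, plus ascorbate / Doses: one test concentration per compound / Incubation: 30 min reaction, 60 min detection, RT / Measured by: LANCE TR-FRET / Read-out: inhibition from TR-FRET ratio decrease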
T cruzi growth-1 – T. cruzi proliferation inhibition; inhibition, % at 8.34 µM; T. cruzi beta-gal in NIH3T3, GalScreen luminescence, 90 h; actives 5.9% (n = 77,000);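 active = mean inhibition above about 93%, with at least 55% of replicates each passing it, limit read from the data, passing the limit was not always enough; inconclusive = only one of those two conditions holds; inactive = neither condition holds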
IDH1 mut inh – IDH1 R132H (human) inhibition; actives 0.18% (n = 70,000); inhibition, % at 10 µM; O75874; IDH1 R132H reductase, diaphorase/resazurin fluorescence, 60 min; in the data active = inhibition above about 34%; inconclusive = no clear call, values can overlap the other calls; inactive = below about 11%;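 also: 0% = DMSO and 100% = no enzyme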
T cruzi growth-2 – inhibitors of T. cruzi proliferation. actives 72% (n = 5,600). AID 651739. inhibition, % at 8.35 µM. shares compounds with T cruzi growth-1. T. cruzi beta-gal in NIH3T3, GalScreen luminescence, 90 h;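 active = mean replicate inhibition above about 95% and at least 55% of replicates individually reaching it, limit read from the data; inconclusive = only one of the two criteria is met; inactive = neither criterion is met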
T cruzi growth-3 – Trypanosoma cruzi proliferation inhibition; shares compounds with T cruzi growth-1; T. cruzi beta-gal in NIH3T3, GalScreen luminescence, 90 h; inhibition, % at 2.09 µM; actives 21% (n = 5,600); AID 651740;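 active = mean inhibition above about 95%, with at least 55% of replicates also reaching it, limit read from the data; inconclusive = meets just one of the two conditions; inactive = meets neither condition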;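 also: plate controls were neutral control median for no effect and positive control median for full effect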
3T3 cytotox – kills mouse NIH/3T3 fibroblasts | actives 14% (n = 5,600) | cytotoxicity (signal decrease), % at 8.35 µM | NIH/3T3 viability, CellTiter-Glo ATP luminescence, 90 h | AID 651742 | shares compounds with T cruzi growth-1;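 active = mean signal decrease across replicates above about 35% based on untreated-well scatter, with enough replicates individually passing, limit read from the data; inconclusive = no rule stated though some were filed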;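 also: 0% = median of neutral control wells and 100% = median of positive control wells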
NIH3T3 tox 2 – cytotoxicity in mouse NIH/3T3 fibroblasts | actives 56% (n = 5,600) | NIH/3T3 viability, CellTiter-Glo ATP luminescence, 90 h | shares compounds with T cruzi growth-1 | inhibition, % at 24.9 µM;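 active = mean loss of cell viability signal at or above a set limit, and enough replicates individually reaching it; inconclusive = meets only the mean limit or only the replicate share; inactive = meets neither condition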;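 also: 0% = median of neutral control wells and 100% = median of positive control wells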
Active calls of the source: *; ? = inconclusive; . = no result given; + = active, no number.

SMILES	Pf Dd2 growth	GASC1 inh	T cruzi growth-1	IDH1 mut inh	T cruzi growth-2	T cruzi growth-3	3T3 cytotox	NIH3T3 tox 2
Cc1ccc(-c2ccc([C@@H]3[C@@H](CO)N4CCCCN(C(=O)Nc5ccccc5)C[C@@H]34)cc2)cc1	-14	-1	110*	.	106*	72	26	104*
Cc1ccc(C)c(-n2nnnc2SCC(=O)Nc2ccc(F)cc2)c1	.	.	.	0	.	.	.	.
C[C@@H]1CN([C@@H](C)CO)S(=O)(=O)c2ccc(C#Cc3ccccn3)cc2O[C@@H]1CN(C)Cc1ccc(F)cc1	-29	-13	100*	0	107*	87	38*	-7
C[C@H](CO)N1C[C@H](C)[C@@H](CN(C)Cc2ccc3c(c2)OCO3)OCCCC[C@H](C)Oc2ccc(NC(=O)Nc3ccc(F)cc3)cc2C1=O	16	1	103*	.	100*	81	18	43*
COc1ccc(S(=O)(=O)Nc2ccc3c(c2)C(=O)N([C@@H](C)CO)C[C@@H](C)[C@H](CN(C)S(=O)(=O)c2ccc(OC)cc2)OCCCC[C@H](C)O3)cc1	-43	0	78	.	.	.	.	.
O=C(C1CCCC1)N1CCCCN2[C@H](CO)[C@H](c3ccc(C#CC4CC4)cc3)[C@@H]2C1	-8	.	120*	.	117*	96*	40*	16
C[C@H]1CN([C@@H](C)CO)S(=O)(=O)c2ccc(C#CCN(C)C)cc2O[C@@H]1CN(C)Cc1ccccn1	-51	1	101*	0	97*	99*	4	12
C[C@@H]1CCCCO[C@@H](CN(C)Cc2ccccc2)[C@H](C)CN([C@@H](C)CO)C(=O)c2cc(NC(=O)Nc3ccc(F)cc3)ccc2O1	?	1	?	-1	103*	44	10	105*
CCCNC(=O)N(C)C[C@@H]1Oc2cc(C#CCC(C)C)ccc2S(=O)(=O)N([C@H](C)CO)C[C@@H]1C	-37	-1	62	0	.	.	.	.
CC(C)NC(=O)N1[C@H](CO)[C@H](c2ccc(C#CC3CCCCC3)cc2)[C@@H]1C#N	-32	-1	107*	.	98*	116*	30	54*
Cc1cc2ncn(CC(O)COc3ccc(N)cc3)c2cc1C (stereo not drawn)	.	.	.	0	.	.	.	.
CN(C)CC(=O)N1[C@@H]2c3ccc(-c4ccccc4)c(=O)n3C[C@@H]2[C@@H](CO)[C@@H]1C(=O)NC1CCC1	.	0	+	.	-4	25	2	-6
C[C@H]1CN([C@@H](C)CO)S(=O)(=O)c2ccc(C3=CCCCC3)cc2O[C@H]1CN(C)Cc1ccncc1	-69	4	114*	.	94	89	51*	66*
CN1c2ccc(C#Cc3cccnc3)cc2[C@H]2[C@H](CCN2S(=O)(=O)c2ccc(F)cc2)[C@@H]1CO	-64	0	103*	.	98*	89	15	31*
O=C(C1CCCCC1)N1CC(=O)N2[C@H](C1)[C@@H](c1ccc(C#CCc3ccccc3)cc1)[C@@H]2CO	-66	0	.	.	.	.	.	.
COc1ccc(NC(=O)N2CC(=O)N3[C@H](C2)[C@H](c2ccc(C#CCC4CCCC4)cc2)[C@@H]3CO)cc1	-33	-1	.	.	.	.	.	.
CC(=O)N(C)C[C@H]1Oc2cc(C#CC3CCCCC3)ccc2S(=O)(=O)N([C@H](C)CO)C[C@@H]1C	-44	-2	?	2	103*	78	42*	?
C[C@@H]1CCCCO[C@@H](CN(C)CC2CCCCC2)[C@@H](C)CN([C@@H](C)CO)C(=O)c2cc(NC(=O)Cc3ccccc3)ccc2O1	-49	-1	58	.	.	.	.	.
COc1cccc(-c2ccc3c(c2)O[C@@H](CN(C)Cc2cccnc2)[C@@H](C)CN([C@H](C)CO)S3(=O)=O)c1	-26	-1	91	2	.	.	.	.
C[C@@H]1CN([C@H](C)CO)C(=O)c2cc(NC(=O)Nc3cccc4ccccc34)ccc2O[C@@H]1CN(C)Cc1ccc(Oc2ccccc2)cc1	-4	2	117*	0	101*	48	41*	?
O=C(c1cccc(F)c1)N1CCCCN2[C@@H](CO)[C@H](c3ccc(-c4ccncc4)cc3)[C@@H]2C1	-64	1	109*	.	101*	89	11	47*
COC(=O)c1ccc(NC(=O)CN(c2ccc(I)cc2)S(C)(=O)=O)cc1	.	.	.	0	.	.	.	.
C[C@@H]1CN([C@H](C)CO)C(=O)CCCn2cc(nn2)CO[C@H]1CN(C)C(=O)c1ccc2ccn(C)c2c1	1	0	?	-1	-1	-6	-15	-17
CC(=O)Nc1ccc(Br)cc1-c1nc2ccccc2nc1OCc1cccc(Cl)c1	.	.	.	0	.	.	.	.
COC(=O)C1=CC(C(=O)c2ccccc2)=NN(c2ccccc2)C1C(=O)OC (stereo not drawn)	.	.	.	-1	.	.	.	.
SMILES	Pf Dd2 growth	GASC1 inh	T cruzi growth-1	IDH1 mut inh	T cruzi growth-2	T cruzi growth-3	3T3 cytotox	NIH3T3 tox 2
C[C@H](CO)N1C[C@H](C)[C@H](CN(C)S(=O)(=O)c2ccccc2)Oc2ncc(C#Cc3ccccc3)cc2C1=O	-20	-1	98	0	.	.	.	.
Cc1ccc(NC(=O)CCn2nc(-c3ccccc3)c3ccccc3c2=O)cc1	.	.	.	1	.	.	.	.
CS(=O)(=O)N(CC(=O)Nc1ccc(Oc2ccccc2)cc1)c1ccc(F)c(Cl)c1	.	.	.	0	.	.	.	.
C[C@H](CO)N1C[C@H](C)[C@@H](CN(C)C(=O)Nc2ccccc2F)Oc2cc(-c3cccc(C#N)c3)ccc2S1(=O)=O	-50	0	?	.	103*	51	41*	69*
N#Cc1cc2c(nc1SCC(=O)Nc1cccc(F)c1)CCCC2	.	.	.	1	.	.	.	.
C/C=C/c1ccc([C@H]2[C@@H](CNC(=O)C3CC3)N(C(=O)NCCC)[C@H]2CO)cc1	-11	-3	97*	.	69	44	-21	-21
CN(C)c1ccc2c(c1)[C@H]1C[C@H](CC(=O)NCC3CC3)O[C@@H](CO)[C@H]1O2	12	19	35	-3	.	.	.	.
C[C@H]1CN([C@@H](C)CO)C(=O)Cc2cc(NC(=O)Nc3cccc4ccccc34)ccc2O[C@H]1CN(C)Cc1ccc(Oc2ccccc2)cc1	-7	-2	60	0	.	.	.	.
CC(C)NC(=O)Nc1ccc2c(c1)CC(=O)N([C@@H](C)CO)C[C@@H](C)[C@H](CN(C)Cc1ccc(Oc3ccccc3)cc1)O2	?	3	101*	0	107*	42	30	104*
Cc1ccc(NC(=O)COc2ccc(Br)cc2Cl)c([N+](=O)[O-])c1	.	.	.	0	.	.	.	.
COc1cccc(-c2ccc3c(c2)[C@H]2[C@H](CCN2C(=O)c2ccc4c(c2)OCO4)[C@H](CO)N3C)c1	-64	-3	35	.	.	.	.	.
Cc1cc(C)c(C(=O)Nc2ccc(S(=O)(=O)Nc3cc(C)nc(C)n3)cc2)c(C)c1	.	.	.	0	.	.	.	.
CCCNC(=O)C[C@H]1CC[C@H]2[C@@H](COC[C@H](O)CN2C(=O)Nc2ccccc2OC)O1	-22	1	117*	.	97*	0	-8	-10
